This excerpt belongs to a sample that is enriched for hits.
L major viab: reduces viability of Leishmania major promastigotes; resazurin fluorescence viability; inhibition, % at 10 µM; 200,000 compounds, 9% hits; AID 1063; in the data active = inhibition above about 50%;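 note: promastigotes grown with compound for 44 hours at 28 °C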
Dynein transport: blocks dynein driven cargo transport along microtubules; 3617.4 mouse cells, GR-EGFP nuclear translocation imaging; test concentration mostly 20 µM; stimulated with dexamethasone, 1 µM; stronger effect = lower value; z-score, hits read low; 220,000 compounds, 0.47% hits; AID 1381;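 active = plate z-score of nuclear minus cytoplasmic receptor signal below a set negative limit, without overly bright fluorescence or cell loss, cut at about -3.5 in these data, passing the limit was not always enough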;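 note: z-score of nuclear minus cytoplasmic ring GR-EGFP intensity difference per well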
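Buffer or medium: tet-free, stripped-serum medium; reagent: dexamethasone at 1.0 µM final, 30 min; incubation: 48 h induction, 1 h compound, 30 min dex at 37 °C; measured by: formaldehyde fixation, Hoechst nuclear stain, 10x automated fluorescence imaging; read-out: nuclear-to-cytoplasmic GR-EGFP distribution per well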
T cruzi inh: T. cruzi replication inhibition; T. cruzi beta-gal in NIH3T3, luminescence, 90 h; 300,000 compounds, 1.4% hits; AID 1885; inhibition, % (concentration not given with the values);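 active = mean inhibition across valid replicates above about 55%, limit read from the data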;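 note: signal also drops with host cell toxicity which is not excluded here; 0% = plate median of DMSO wells and 100% = zero luminescence signal; higher percent means less beta-gal luminescence so fewer parasites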
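Material: NIH/3T3 host cells with β-galactosidase reporter T. cruzi; Input: 5,000 host fibroblasts per well; Medium: DMEM, 2% fetal bovine serum; Compound: 50 nL DMSO compound solution per well; Schedule: 3 h host attachment, then at least 90 h co-culture; Detection: luminescent β-galactosidase signal after 60 min lysis.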
CHOP inhibitor: inhibitors of CHOP induction in ER stress response. CHO-K1 CHOP-promoter luciferase, tunicamycin-induced, 15-18 h. inhibition, % at 10 µM. 220,000 compounds, 3.8% hits;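 active = compounds that reduced the stress-induced luciferase reporter signal by more than about 70% of percent inhibition, limit read from the data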;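 note: 0% = tunicamycin plus vehicle and 100% = wells without tunicamycin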
UPR CHOP act: activators of apoptotic arm of unfolded protein response (CHOP). CHO-CHOP luciferase reporter, UPR activation, luminescence; percent of tunicamycin response over DMSO baseline. activation, % at 10 µM. 330,000 compounds, 0.34% hits;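 active = at 10 µM dose, activation of 40% or more, normalized to positive control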;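 note: 100% = tunicamycin at 10 µg/mL and 0% = DMSO alone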
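System: CHO-CHOP luciferase reporter cell line; amount: 500 cells/well; buffer or medium: F12 medium containing 10% fetal bovine serum; incubation: 6 h compound exposure at 37 °C after overnight seeding; measured by: luciferase luminescence after 10 min with Steady-Glo reagent; evaluation: % reporter activation, DMSO baseline versus tunicamycin full activation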
UPR XBP1 act: adaptive UPR (XBP1) activation; 330,000 compounds, 0.33% hits; activation, % at 20 µM; CHO-XBP1 luciferase reporter, IRE1-XBP1 UPR activation, luminescence; percent of tunicamycin response, DMSO as zero; AID 463104;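 active = versus positive control, 20 µM dose yields 30% or more activation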;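 note: 100% = tunicamycin at 10 µg/mL and 0% = DMSO only wells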
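Signal: luciferase luminescence; Assay system: CHO-XBP1 luciferase reporter cells; Amount: one thousand reporter cells per well; Dosing: 20 µM single concentration, DMSO 1%; Benchmarks: high control tunicamycin 10 µg/mL final, low control DMSO vehicle only; Schedule: 6 h compound exposure at 37 °C, 5% CO2; Evaluation: percent activation relative to tunicamycin reference.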
The depositor's hits bear a star; . = no result shown.

SMILES	L major viab	Dynein transport	T cruzi inh	CHOP inhibitor	UPR CHOP act	UPR XBP1 act
CCn1c(=O)c(C(=O)CN2CCN(S(=O)(=O)c3ccc(C)cc3C)CC2)c(N)n(Cc2ccccc2)c1=O	58*	-0.05	47	61	-1	-2
O=C(NCCc1ccccn1)c1nc(Cn2ccc([N+](=O)[O-])n2)no1	.	.	21	.	0	4
O=C(COC(=O)c1ccc([N+](=O)[O-])o1)NCc1ccccc1	.	.	.	.	0	-1
Cn1c(=O)n(C)c2cc(/C=C3/SC(=O)N(CC(=O)N4CCOCC4)C3=O)ccc21	10	0.16	-3	-11	1	3
Cc1cc(C)c(S(=O)(=O)c2ccc(Cl)cc2)c(Cl)n1	10	-1.2	8	32	0	-1
COc1ccc(/C=N/n2cc(-c3ccc(OC)cc3)nc2N)cc1	93*	-0.84	29	70*	6	-2
COc1cc(CN2CCC(C(=O)N3CCN(c4ccccc4F)CC3)CC2)cc(OC)c1OC	83*	-0.69	33	-2	-1	2
COc1ccc(CCN(Cc2nc3ccccc3c(=O)[nH]2)C(=O)c2ccco2)cc1	-5	-0.46	-10	4	0	-3
COc1ccc(CNCc2cccc(Oc3ccccc3)c2)cc1	87*	0.17	-9	18	-2	-4
CCOC(=O)N1CCN(S(=O)(=O)c2c(C)nc3scc(C)n3c2=O)CC1	.	.	-12	.	-2	-7
CCc1cc(/C(Cc2ccccn2)=N\Nc2ccccc2)c(O)cc1O	59*	-0.26	-19	51	1	1
O=C(N/N=C/c1cc([N+](=O)[O-])ccc1N1CCNCC1)c1ccc([N+](=O)[O-])cc1	86*	0.49	-5	-9	-2	0
COc1ccc(NC(=S)N2CCN(C/C=C/c3ccccc3)CC2)cc1OC	74*	-0.13	8	-9	-1	-8
COc1cc2c(cc1NC(=O)CN(C)Cc1nc3ccccc3c(=O)[nH]1)oc1ccccc12	-7	1.2	6	74*	5	4
COc1ccc(N2CCN(C(=O)CCCC(=O)c3ccccc3)CC2)cc1	.	.	3	.	-1	-2
Cc1onc(-c2ccccc2)c1CNC(=O)Nc1ccc(C(F)(F)F)cc1	.	0.89	56*	-2	0	-8
O=C(CN1C(=O)NC2(CCCC2)C1=O)OCc1c(F)cccc1Cl	.	.	-2	.	0	-3
C/C(=N/NC(=O)c1cn(-c2cccc(C)n2)cn1)c1ccc(C)cc1	77*	-0.64	.	66	0	-2
CN(C1=C(N2CCCCC2)C(=O)c2ccccc2C1=O)c1ccccc1	65*	-0.67	40	71*	-1	-2
O=C(COc1ccc(Cl)cc1Br)NC(=O)NCc1ccccc1	-5	0.0024	5	84*	-2	1
COC(=O)Cc1ccc(NC(=S)N2CCN(c3ccc(F)cc3)CC2)cc1	-3	1.9	-28	72*	.	.
Cc1ccccc1/C=C1\CCCc2ccccc2C1=O	3	-0.0025	16	49	3	1
CCN(Cc1ccccc1)S(=O)(=O)c1ccc(OC)c2ncccc12	.	0.76	10	21	-2	0
C=CCN1C(=O)/C(=C\c2ccc(Oc3nc(N4CCOCC4)nc(N4CCOCC4)n3)c(OC)c2)SC1=S	54*	1.6	-5	-8	0	-1
Cc1ccc(S(=O)(=O)N(CC(=O)NCC2CCCO2)C2CCCCC2)cc1 (stereo unspecified)	.	.	1	.	-1	-4
SMILES	L major viab	Dynein transport	T cruzi inh	CHOP inhibitor	UPR CHOP act	UPR XBP1 act
COc1ccc(C(=O)NCC2CCCO2)cc1S(=O)(=O)N1CCCc2ccccc21 (stereo unspecified)	3	1.3	12	30	0	-5
CCOC(=O)c1ccc(NC(=S)N2CCSC2c2ccc(OC)cc2)cc1 (stereo unspecified)	8	-0.63	-9	29	6	1
COc1ccc(S(=O)(=O)Nc2ccccn2)c(C)c1C	-4	-0.35	13	2	-1	-2
Cc1ccc(NC(NC(=O)Cc2ccccc2)C(Cl)(Cl)Cl)cc1 (stereo unspecified)	13	0.31	.	15	.	.
CCOC(=O)C1=C(N)N(c2ccccc2)C2=C(C(=O)CCC2)C1c1cccnc1 (stereo unspecified)	72*	-0.039	27	-51	3	1
CN1CC(=O)N(CC(=O)Nc2ccc(OCc3ccccc3)cc2)C1=O	.	.	.	.	3	3
C=CC[C@@H](CC(=O)OC(C)(C)C)C(=O)OC[C@H]1CCCN1C(=O)[C@@H](CC=C)CC(=O)N(CCO)Cc1ccccc1	.	.	.	.	-2	0
Cc1ccc(S(=O)(=O)NCc2ccccc2)cc1C(=O)N1CCCCCCC1	.	.	9	.	1	-1
Cn1c(=O)n(C)c2cc(N3CCOCC3)c(NC(=O)c3ccc(F)cc3)cc21	.	.	-11	.	-1	4
COc1ccc(COc2cc(-c3cccc(OC)c3)nc3ccc(NC(=O)c4ccc(Cl)cc4)cc23)cc1	7	0.28	8	-7	0	-1
COc1ccc(-n2c(COc3ccc(C)cc3)nnc2SCc2ccc(C#N)cc2)cc1	68*	0.52	35	15	8	-2
Cc1nc([N+](=O)[O-])c(Sc2nc3ccccc3n2C)n1Cc1ccccc1	96*	-3.4	13	9	26	-6
Cc1nc(-c2ccccn2)nc(N(C)c2ccccc2)c1Cl	.	.	59*	.	18	11
CCn1c(=O)c(C(=O)CN2CCN(S(=O)(=O)c3ccccc3)CC2)c(N)n(Cc2ccccc2)c1=O	22	1.2	-5	29	1	0
O=C(Nc1cccc(F)c1)NC1(C(=O)NCC2CCCO2)CCCCC1 (stereo unspecified)	.	.	5	.	0	3
O=C(/C=C/c1ccccc1O)c1ccco1	.	.	-28	.	8	17
COc1cc(C2C(C#N)=C(N)Oc3c2ccc2ccccc32)ccc1OCC(=O)Nc1ccc(C)cc1 (stereo unspecified)	69*	-0.63	0	60	3	-3
O=C(CN1CCN(c2ccc(O)cc2)CC1)Nc1cc(S(=O)(=O)N2CCCCC2)ccc1Cl	99*	-1.2	-17	37	1	1
Cc1ccc(-n2c(N)cc(=O)nc2SCC(=O)NC2CCCCC2)cc1C	.	.	-2	.	0	-3
COc1ccccc1Nc1nc(N)nc(CN2CCC(Cc3ccccc3)CC2)n1	18	-0.058	14	17	0	0
Clc1ccc(/C=N/Nc2ncnc3ccccc23)cc1Cl	36	-0.34	22	86*	1	7
COCCNC(=S)N(CCc1c(C)[nH]c2ccc(F)cc12)Cc1cccs1	42	-3.3	28	40	0	0
O=C(CCC(=O)c1cccs1)NCc1cccc(Cl)c1	.	.	-9	.	0	-4
COC(=O)C(NC(=O)COc1ccccc1)(Nc1nc2c(s1)CCCC2)C(F)(F)F (stereo unspecified)	65*	-0.42	-12	50	0	0
CCC(C)[C@H](NS(=O)(=O)c1ccc(C)cc1)C(=O)N1CCC(C(=O)N[C@@H](Cc2ccccc2)C(=O)O)CC1 (stereo partly specified)	.	.	6	.	2	-3
O=C(NCCCN1CCOCC1)c1ccc(Sc2ccccc2Cl)c([N+](=O)[O-])c1	94*	0.47	12	33	-1	0
CC(C)Cn1c(/C=N/Nc2nc3ccccc3[nH]2)nc2ccccc21	100*	0.12	46	-55	.	.
